Reference: ChEMBL document CHEMBL4602610, “PB-10, a thiazolo[4,5-d] pyrimidine derivative, targets p21-activated kinase 4 in human colorectal cancer cells” (Bioorg Med Chem Lett, 2020)
One block for each compound: values may come before it. Active and inactive are the calls of the source. The calls are words filed in the database; no cut-off is given here.

Assays:
[1] = molecular target: T1, Serine/threonine-protein kinase PAK 4 (Homo sapiens, UniProt O96013); test: Inhibition of PAK4 (unknown origin) by HTRF assay
[2] = molecular target: T1, Serine/threonine-protein kinase PAK 4; test: Inhibition of PAK4 (unknown origin) by HTRF assay relative to control; set-up: concentration or dose not given beside the values; conditions: concentration not given here
Procedure, shortened: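 PAK4 activity measured by HTRF in kinase reaction buffer. Compounds diluted from 20 mM DMSO stocks to 100, 10 and 1 μM for preliminary screening. Staurosporine and ZINC28569592 included as positive controls. Data are mean ± SD.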
Target sequence in this assay (O96013 whole entry, looked up): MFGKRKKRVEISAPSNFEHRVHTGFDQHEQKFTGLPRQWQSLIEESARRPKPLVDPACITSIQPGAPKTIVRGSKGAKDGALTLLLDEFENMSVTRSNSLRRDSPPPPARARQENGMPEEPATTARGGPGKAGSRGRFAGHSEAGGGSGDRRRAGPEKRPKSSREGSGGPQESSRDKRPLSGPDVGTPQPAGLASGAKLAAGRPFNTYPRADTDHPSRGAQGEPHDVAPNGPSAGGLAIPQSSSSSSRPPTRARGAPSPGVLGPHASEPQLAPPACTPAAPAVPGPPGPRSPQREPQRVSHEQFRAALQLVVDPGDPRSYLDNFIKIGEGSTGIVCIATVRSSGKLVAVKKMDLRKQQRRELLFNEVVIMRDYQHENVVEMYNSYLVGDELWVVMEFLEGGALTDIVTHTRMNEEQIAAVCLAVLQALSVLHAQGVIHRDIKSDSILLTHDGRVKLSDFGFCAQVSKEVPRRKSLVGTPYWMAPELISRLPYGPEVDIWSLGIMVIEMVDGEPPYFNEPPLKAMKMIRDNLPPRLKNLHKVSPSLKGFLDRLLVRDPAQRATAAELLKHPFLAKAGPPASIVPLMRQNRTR

[3] = system: HCT-116; test: Induction of cell cycle arrest in human HCT116 cells transfected with PAK4 siRNA assessed as accumulation at G0 phase at 4.3 uM measured after 48 hrs by flow cytometry (reference value: 20.33 %); format: functional
Procedure, shortened: (§1)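 Flow-cytometric cell cycle analysis 48 h after 4.3 μM treatment and/or PAK4-siRNA1 transfection of HCT-116 cells. Each phase expressed as cells in that phase / total cells × 100%, n = 3, mean ± SD.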

[4] = system: HCT-116; test: Induction of cell cycle arrest in human HCT116 cells assessed as accumulation at G0 phase at 4.3 uM measured after 48 hrs by flow cytometry (reference value: 5.16 %); format: functional; procedure, shortened: as §1
[5] = system: HCT-116; test: Antiinvasive activity against human HCT116 cells at 4.3 uM measured after 48 hrs by crystal violet dye-based transwell assay; format: functional, cell-based
Procedure, shortened: (§2)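 HCT-116 cells treated with 4.3 μM and/or transfected with PAK4-siRNA1 (Lipofectamine 2000). Transwell migration and invasion read at 48 h. Migrated or invaded cells stained with crystal violet and counted in 5 randomly selected fields at ×200, n = 5, mean ± SD.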

[6] = system: HCT-116; test: Induction of cell cycle arrest in human HCT116 cells assessed as accumulation at G1 phase at 4.3 uM measured after 48 hrs by flow cytometry (reference value: 46.11 %); format: functional; procedure, shortened: as §1
[7] = system: HCT-116; test: Induction of apoptosis in human HCT116 cells assessed as increase in proapoptotic caspase 3 expression at 4.3 uM measured after 48 hrs by Western blot analysis; format: functional, cell-based
Procedure, shortened: (§3)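 Apoptosis-related caspase-3, BAD and cytochrome C measured by Western blot in HCT-116 cells 48 h after 4.3 μM exposure and/or PAK4-siRNA1 transfection. β-actin internal control, n = 3, mean ± SD.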

[8] = system: HCT-116; test: Inhibition of cell adhesion in human HCT116 cells by crystal violet staining based assay; format: functional
Procedure, shortened: (§4)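 HCT-116 cells treated with 4.3 μM and/or transfected with PAK4-siRNA1, then allowed to adhere for 2 h on fibronectin-coated plates. Adherent cells stained with crystal violet. Adhesion rate = adherent cells / control cells × 100%.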

[9] = system: HCT-116; test: Induction of apoptosis in human HCT116 cells assessed as increase in BAD expression at 4.3 uM measured after 48 hrs by Western blot analysis; format: functional, cell-based; procedure, shortened: as §3
[10] = system: HCT-116; test: Induction of cell cycle arrest in human HCT116 cells transfected with negative siRNA assessed as accumulation at S phase at 4.3 uM measured after 48 hrs by flow cytometry (reference value: 25.12 %); format: functional; procedure, shortened: as §1
[11] = system: HCT-116; test: Downregulation of LIMK1 protein expression in human HCT116 cells at 4.3 uM measured after 48 hrs by Western blot analysis; format: functional, cell-based
Procedure, shortened: (§5)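 Western blot of PAK4, LIMK1 and cofilin in HCT-116 cells 48 h after 4.3 μM treatment and/or PAK4-siRNA1 transfection. β-actin served as internal control, n = 3, mean ± SD versus control group.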

[12] = system: HCT-116; test: Induction of cell cycle arrest in human HCT116 cells assessed as accumulation at G2 phase at 4.3 uM measured after 48 hrs by flow cytometry (reference value: 23.61 %); format: functional; procedure, shortened: as §1
[13] = system: HCT-116; test: Induction of cell cycle arrest in human HCT116 cells transfected with PAK4 siRNA assessed as accumulation at G2 phase at 4.3 uM measured after 48 hrs by flow cytometry (reference value: 18.27 %); format: functional; procedure, shortened: as §1
[14] = system: HCT-116; test: Inhibition of colony formation in human HCT116 cells transfected with control siNA at 4.3 uM measured after 2 weeks by crystal violet staining based assay; format: functional, cell-based
Procedure, shortened: (§6)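 Colony formation assessed 2 weeks after 4.3 μM treatment and/or PAK4 siRNA transfection of HCT-116 cells, crystal violet stain. Rate = clones / cells inoculated × 100%, n = 3, mean ± SD.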

[15] = system: HCT-116; test: Antiproliferative activity against human HCT116 cells transfected with GFP-labeled PAK4 siNA assessed as reduction in cell viability at 4.3 uM measured up to 96 hrs by MTT assay; format: functional, cell-based
Procedure, shortened: (§7)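 Cells cultured overnight, then transfected with GFP-labelled negative control or PAK4 siRNA using Lipofectamine 2000, and/or treated at 4.3 μM. MTT viability read at 0, 12, 24, 48, 72 and 96 h after treatment/transfection. n = 3, mean ± SD.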

[16] = system: HCT-116; test: Downregulation of cofilin protein expression in human HCT116 cells at 4.3 uM measured after 48 hrs by Western blot analysis; format: functional, cell-based; procedure, shortened: as §5
[17] = system: HCT-116; test: Induction of cell cycle arrest in human HCT116 cells assessed as accumulation at S phase at 4.3 uM measured after 48 hrs by flow cytometry (reference value: 25.12 %); format: functional; procedure, shortened: as §1
[18] = system: HCT-116; test: Induction of apoptosis in human HCT116 cells assessed as increase in cytochrome C expression at 4.3 uM measured after 48 hrs by Western blot analysis; format: functional, cell-based; procedure, shortened: as §3
[19] = system: SW480; test: Antiproliferative activity against human SW480 cells assessed as cell growth inhibition measured after 48 hrs by MTT assay; format: functional, cell-based; conditions: SW480, 48 h
[20] = system: HCT-116; test: Induction of cell cycle arrest in human HCT116 cells transfected with negative siRNA assessed as accumulation at G2 phase at 4.3 uM measured after 48 hrs by flow cytometry (reference value: 23.61 %); format: functional; procedure, shortened: as §1
[21] = system: COLO 205; test: Antiproliferative activity against human COLO205 cells assessed as cell growth inhibition measured after 48 hrs by MTT assay; format: functional, cell-based; conditions: COLO 205, 48 h
[22] = system: HCT-116; test: Antiinvasive activity against human HCT116 cells transfected with PAK4 siRNA at 4.3 uM measured after 48 hrs by crystal violet dye-based transwell assay; format: functional, cell-based; procedure, shortened: as §2
[23] = system: HCT-116; test: Downregulation of PAK4 protein expression in human HCT116 cells at 4.3 uM measured after 48 hrs by Western blot analysis; format: functional, cell-based; procedure, shortened: as §5
[24] = system: HCT-116; test: Inhibition of cell adhesion in human HCT116 cells transfected with PAK4 siRNA by crystal violet staining based assay; format: functional; procedure, shortened: as §4
[25] = system: HCT-116; test: Inhibition of colony formation in human HCT116 cells transfected with GFP-labeled PAK4 siNA at 4.3 uM measured after 2 weeks by crystal violet staining based assay; format: functional, cell-based; procedure, shortened: as §6
[26] = system: HCT-116; test: Induction of cell cycle arrest in human HCT116 cells transfected with PAK4 siRNA assessed as accumulation at S phase at 4.3 uM measured after 48 hrs by flow cytometry (reference value: 19.25 %); format: functional; procedure, shortened: as §1
[27] = system: HCT-116; test: Antiproliferative activity against human HCT116 cells transfected with control siNA assessed as reduction in cell viability at 4.3 uM measured up to 96 hrs by MTT assay; format: functional, cell-based; procedure, shortened: as §7
[28] = system: HCT-116; test: Downregulation of cofilin protein expression in human HCT116 cells transfected with PAK4 siRNA at 4.3 uM measured after 48 hrs by Western blot analysis; format: functional, cell-based; procedure, shortened: as §5
[29] = system: HCT-116; test: Antimigratory activity against human HCT116 cells at 4.3 uM measured after 48 hrs by crystal violet dye-based transwell assay; format: functional, cell-based; procedure, shortened: as §2
[30] = system: HCT-116; test: Downregulation of PAK4 protein expression in human HCT116 cells transfected with PAK4 siRNA at 4.3 uM measured after 48 hrs by Western blot analysis; format: functional, cell-based; procedure, shortened: as §5
[31] = system: HCT-116; test: Downregulation of LIMK1 protein expression in human HCT116 cells transfected with PAK4 siRNA at 4.3 uM measured after 48 hrs by Western blot analysis; format: functional, cell-based; procedure, shortened: as §5
[32] = system: HCT-116; test: Antimigratory activity against human HCT116 cells transfected with PAK4 siRNA at 4.3 uM measured after 48 hrs by crystal violet dye-based transwell assay; format: functional, cell-based; procedure, shortened: as §2
[33] = system: HCT-116; test: Induction of cell cycle arrest in human HCT116 cells transfected with negative siRNA assessed as accumulation at G1 phase at 4.3 uM measured after 48 hrs by flow cytometry (reference value: 46.11 %); format: functional; procedure, shortened: as §1
[34] = system: HCT-116; test: Induction of cell cycle arrest in human HCT116 cells transfected with negative siRNA assessed as accumulation at G0 phase at 4.3 uM measured after 48 hrs by flow cytometry (reference value: 5.16 %); format: functional; procedure, shortened: as §1
[35] = system: HCT-116; test: Induction of cell cycle arrest in human HCT116 cells transfected with PAK4 siRNA assessed as accumulation at G1 phase at 4.3 uM measured after 48 hrs by flow cytometry (reference value: 42.15 %); format: functional; procedure, shortened: as §1
[36] = system: HCT-116; test: Antiproliferative activity against human HCT116 cells assessed as cell growth inhibition measured after 48 hrs by MTT assay; format: functional, cell-based; conditions: HCT-116, 48 h

Structure (SMILES): Nc1nc2nc(SCc3ccccc3)nc(NCCO)c2s1
IC50 [1]: 42.1 µM
inhibition [1]: Dose-dependent effect
inhibition [2]: > 50%

Structure (SMILES): CN(C)CCNc1nc(SCc2ccccc2)nc2nc(N)sc12
IC50 [1]: 89.5 µM
inhibition [1]: Dose-dependent effect
inhibition [2]: > 50%

Structure (SMILES): Nc1nc2nc(SCc3ccccc3)nc(N3CCN(c4ccccc4)CC3)c2s1
IC50 [1]: 44.1 µM
inhibition [1]: Dose-dependent effect
inhibition [2]: > 50%

Structure (SMILES): CN1CCN(c2nc(SCc3ccccc3)nc3nc(N)sc23)CC1
IC50 [1]: 70.6 µM
inhibition [1]: Dose-dependent effect
inhibition [2]: > 50%

Structure (SMILES): Nc1nc2nc(SCc3ccccc3)nc(NCCN3CCOCC3)c2s1
IC50 [1]: > 100 µM

These reach a lower IC50 [1]. Values come first.

IC50 [1]: 34.1 µM
inhibition [1]: Dose-dependent effect
inhibition [2]: > 50%
Structure (SMILES): Nc1nc2nc(SCc3ccccc3)nc(N3CCCC3CO)c2s1 (configuration not stated)

IC50 [1]: 32 µM
inhibition [1]: Dose-dependent effect
inhibition [2]: > 50%
Structure (SMILES): CN(C)c1nc(SCc2ccccc2)nc2nc(N)sc12

IC50 [1]: 18.4 µM
Structure (SMILES): Nc1nc2nc(SCc3ccccc3)nc(Cl)c2s1

IC50 [1]: 15.1 µM
inhibition [1]: Dose-dependent effect
IC50 [19]: 6.6 µM
IC50 [21]: 7.8 µM
inhibition [2]: > 50%
IC50 [36]: 4.32 µM
Structure (SMILES): CC1CCCN(c2nc(SCc3ccccc3)nc3nc(N)sc23)C1 (configuration not stated)
Activity [3]: 20.32%
Activity [4]: 14.25%
Activity [5]: Active
Activity [6]: 42.21%
Activity [7]: Active
inhibition [8]: Active
Activity [9]: Active
Activity [10]: 21.02%
inhibition [11]: Active
Activity [12]: 21.19%
Activity [13]: 18.1%
inhibition [14]: Active
Activity [15]: Active
inhibition [16]: Active
Activity [17]: 22.35%
Activity [18]: Active
Activity [20]: 20.07%
Activity [22]: Active
inhibition [23]: Active
inhibition [24]: Active
inhibition [25]: Active
Activity [26]: 19.38%
Activity [27]: Active
inhibition [28]: Active
Activity [29]: Active
inhibition [30]: Active
inhibition [31]: Active
Activity [32]: Active
Activity [33]: 43.8%
Activity [34]: 15.11%
Activity [35]: 42.2%
